According to ChEMBL document CHEMBL1142407, “Angucyclinones from an Indonesian Streptomyces sp” (J Nat Prod, 2008):
Active and inactive are the calls of the source. The calls are words filed in the database; no cut-off is given here.

Tests used:
Type in all cases: functional, organism-based
Staphylococcus aureus = test: Antibacterial activity against Staphylococcus aureus at 20 to 120 ug/disk
How it was run: (§1)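 Agar diffusion test with compound loaded at 20 to 120 µg/disk. Read-out is a zone of growth inhibition of the test organism on agar. The same format covers bacteria (S. aureus, B. subtilis, E. coli, P. aeruginosa), the fungus Mucor miehei and the yeast Candida albicans.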

Bacillus subtilis = test: Antibacterial activity against Bacillus subtilis at 20 to 120 ug/disk; how it was run: as §1
Escherichia coli = test: Antibacterial activity against Escherichia coli at 20 to 120 ug/disk; how it was run: as §1
Pseudomonas aeruginosa = test: Antibacterial activity against Pseudomonas aeruginosa at 20 to 120 ug/disk; how it was run: as §1
Rhizomucor miehei = test: Antifungal activity against Mucor miehei at 20 to 120 ug/disk; how it was run: as §1
Candida albicans = test: Antifungal activity against Candida albicans at 20 to 120 ug/disk; how it was run: as §1
Trichomonas vaginalis = test: Antiprotozoal activity against Trichomonas vaginalis

SMILES	Activity (Staphylococcus aureus)	Activity (Bacillus subtilis)	Activity (Escherichia coli)	Activity (Pseudomonas aeruginosa)	Activity (Rhizomucor miehei)	Activity (Candida albicans)	Activity (Trichomonas vaginalis)
C[C@@H]1CC(=O)C2=C(C[C@@H](O)[C@]3(O)[C@H]2C(=O)c2cccc(O)c2[C@@H]3O)[C@H]1O	inactive	inactive	inactive	inactive	inactive	inactive	inactive
C[C@@H]1CC(=O)C2=C(C1)C1OC1[C@]1(O)[C@H]2C(=O)c2cccc(O)c2[C@@H]1O (stereo not given in full)	inactive	inactive	inactive	inactive	inactive	inactive	inactive
C[C@@H]1CC(=O)C2=C(CC[C@]3(O)[C@H]2C(=O)c2cccc(O)c2[C@@H]3O)C1	inactive	inactive	inactive	inactive	inactive	inactive	inactive
CC1CC(=O)C2(O)C(O)(CCC34OC32C(=O)c2cccc(O)c2C4O)C1 (stereo not given)	inactive	inactive	inactive	inactive	inactive	inactive	–
C[C@@H]1CC(=O)C2=C(C1)C[C@@H](O)[C@]1(O)[C@H]2C(=O)c2cccc(O)c2[C@@H]1O	inactive	inactive	inactive	inactive	inactive	inactive	inactive
C[C@@H]1CC(=O)c2c(ccc3c2C(=O)c2cccc(O)c2C3=O)C1	–	Active	–	Active	–	–	–
C[C@H]1CC(=O)c2c(ccc3c2C(=O)c2cccc(O)c2C3=O)[C@@H]1O	–	Active	–	Active	–	–	–
C[C@@H]1CC(=O)C2=C(C3OC3[C@]3(O)[C@H]2C(=O)c2cccc(O)c2[C@@H]3O)[C@H]1O (stereo not given in full)	inactive	inactive	inactive	inactive	inactive	inactive	inactive
